Legend:
[1] = Cytotoxicity against human INA-6 cells assessed as viable fractions using annexin V-FITC/propidium iodide staining by flow cytometry; assay type: functional, cell-based
How it was run: (§1)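 Human multiple myeloma INA-6 cells or mononuclear cells from peripheral blood of healthy donors exposed to a range of compound concentrations. Viable fraction taken as annexin V/PI double-negative cells; EC50 derived.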

[2] = system: PBMC; assay: Cytotoxicity against human PBMC cells assessed as viable fractions using annexin V-FITC/propidium iodide staining by flow cytometry; assay type: cell-based; how it was run: as §1

Structure (SMILES) | EC50 [1] [µM] | EC50 [2] [µM]
COc1cc2c(c(O)c1O)C(=O)C(O)=C(C)C2=O [DIONCOQUINONE C] | 14 | –
CC1=C(O)C(=O)c2cc(O)ccc2C1=O | > 100 | –
COc1ccc2c(c1)C(=O)C(O)=C(C)C2=O | > 100 | 50
COc1cccc2c1C(=O)C=C(C)C2=O | 4 | 16
CC1=C(O)C(=O)c2c(ccc(O)c2O)C1=O [DIONCOQUINONE B] | 11 | –
COc1cc2c(cc1OC)C(=O)C(O)=C(C)C2=O | > 100 | –
CC1=CC(=O)c2c(O)cccc2C1=O [PLUMBAGIN] | 0.8 | 0.8
CC1=C(O)C(=O)c2c(O)ccc(O)c2C1=O | > 100 | –
CC1=C(O)C(=O)c2c(O)cccc2C1=O [DROSERONE] | > 100 | –
COC1=C(C)C(=O)c2ccc(O)c(O)c2C1=O | > 100 | –
COc1cc2c(cc1OC)C(=O)C(C)=CC2=O | 6 | 6.5
CC1=C(O)C(=O)c2c(cc(O)c(O)c2O)C1=O | 7 | 70
COc1c(O)cc2c(c1O)C(=O)C(O)=C(C)C2=O [DIONCOQUINONE E] | 100 | –
COc1cc2c(c(OC)c1OC)C(=O)C=C(C)C2=O | 8 | 7.5
N[C@@H](Cc1ccc(N(CCCl)CCCl)cc1)C(=O)O [MELPHALAN] | 2 | 3
COc1ccc2c(c1OC)C(=O)C=C(C)C2=O | 15 | 13
CC1=C(O)C(=O)c2c(ccc(O[C@@H]3O[C@H](CO)[C@@H](O)[C@H](O)[C@H]3O)c2O)C1=O [DIONCOQUINONE A] | 29 | –
COc1cc2c(c(OC)c1OC)C(=O)C(O)=C(C)C2=O | > 100 | –
COc1ccc2c(c1OC)C(=O)C(O)=C(C)C2=O | > 100 | –
CC1=C(O)C(=O)c2cc(O)c(O)cc2C1=O | 52 | –
COc1ccc2c(c1O)C(=O)C(O)=C(C)C2=O | > 100 | –
COC1=C(C)C(=O)c2cc(OC)c(O)c(O)c2C1=O [DIONCOQUINONE D] | 80 | –
CC1=CC(=O)c2cc(O)ccc2C1=O | 13 | 17
CC1=CC(=O)c2c(ccc(O)c2O)C1=O | 75 | 100

From ChEMBL document CHEMBL1914341, “Anti-tumoral activities of dioncoquinones B and C and related naphthoquinones gained from total synthesis or isolation from plants” (Eur J Med Chem, 2011)
